Screens: PubChem BioAssay, several laboratories
Rpn11 inh: blocks the human proteasome subunit Rpn11; inhibition, % at 20 µM; O00487; 360,000 compounds, 0.59% hits; human 26S proteasome, Ub4-pepOG fluorescence polarization; 20S core pre-blocked with epoxomicin;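 active means inhibition at 20 µM, scaled to each plate's controls, above about 33%, limit read from the data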
TPT1 inh: inhibitors of Candida albicans tRNA 2'-phosphotransferase TPT1; recombinant caTPT1, FP RNA substrate dephosphorylation; inhibition, % at 5 µM; 300,000 compounds, 0.81% hits; AID 1962;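 active means inhibition above the mean of all tested compounds plus 3 SD, set per screening campaign, cut at about 24% in these data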;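 further: plate controls were DMSO alone for no effect and ferristatin control at 100 nM for full effect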
HNF4A DNA FP: change in binding of human HNF4 alpha to DNA; activity change, % at 10 µM; 360,000 compounds, 0.3% hits; HNF4a-FITC DNA binding, fluorescence polarization, 1 h; P41235; in the data active means activity change above about 30%, passing the limit was not always enough
CSN deneddyl inh: blocks human CSN-mediated cullin deneddylation | 360,000 compounds, 0.38% hits | Q92905 | Purified CSN, SCF-Nedd8-OG deneddylation, fluorescence polarization | inhibition, % at 12.5 µM;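 active means pattern-corrected inhibition above about 35%, with an unprinted fluorescence ratio check between 0.5 and 1.5, limit read from the data, passing the limit was not always enough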;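 further: 0% = enzyme with substrate and 100% = substrate without enzyme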
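Assay system: Purified human Csn5 enzyme expressed in HEK293T cells | Amount: Enzyme 0.24 nM | Measured by: Fluorescence polarization readout | Medium: Tris/NaCl/DTT buffer, pH 7.5 | Compound dosing: One concentration, 12.5 µM, 0.25% DMSO | Times: 90 min incubation of compound, enzyme and substrate at room temperature | Control set: no-enzyme wells high, enzyme-with-substrate wells low | Read-out: % inhibition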
Rpn11 inh conf: confirmation of human proteasome Rpn11 inhibitors. shares compounds with Rpn11 inh. purified human 26S proteasome, Ub4-pepOG fluorescence polarization; proteasome pretreated with epoxomicin. inhibition, % at 20 µM. 1,900 compounds, 29% hits
MMP-2 inh: blocks human MMP-2, flagging nonselective RPN11 hits | shares compounds with Rpn11 inh | 1,900 compounds, 4% hits | inhibition, % at 20 µM | AID 602330 | recombinant MMP-2, FRET peptide cleavage fluorescence;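 further: human MMP-2 activated beforehand with APMA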
Thrombin FP: counter-screen for RPN11 inhibitors: inhibition of bovine thrombin; inhibition, % at 20 µM; shares compounds with Rpn11 inh; 1,900 compounds, 13% hits; AID 602333; bovine thrombin cleavage of Ub4-pepOG, fluorescence polarization;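 active means mean inhibition at least 40% at 20 µM, or signal 3 deviations below plate average, so some actives read negative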;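 further: plate controls were thrombin with DMSO for no effect and buffer wells lacking thrombin for full effect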
Target sequence (P00735 whole entry, looked up): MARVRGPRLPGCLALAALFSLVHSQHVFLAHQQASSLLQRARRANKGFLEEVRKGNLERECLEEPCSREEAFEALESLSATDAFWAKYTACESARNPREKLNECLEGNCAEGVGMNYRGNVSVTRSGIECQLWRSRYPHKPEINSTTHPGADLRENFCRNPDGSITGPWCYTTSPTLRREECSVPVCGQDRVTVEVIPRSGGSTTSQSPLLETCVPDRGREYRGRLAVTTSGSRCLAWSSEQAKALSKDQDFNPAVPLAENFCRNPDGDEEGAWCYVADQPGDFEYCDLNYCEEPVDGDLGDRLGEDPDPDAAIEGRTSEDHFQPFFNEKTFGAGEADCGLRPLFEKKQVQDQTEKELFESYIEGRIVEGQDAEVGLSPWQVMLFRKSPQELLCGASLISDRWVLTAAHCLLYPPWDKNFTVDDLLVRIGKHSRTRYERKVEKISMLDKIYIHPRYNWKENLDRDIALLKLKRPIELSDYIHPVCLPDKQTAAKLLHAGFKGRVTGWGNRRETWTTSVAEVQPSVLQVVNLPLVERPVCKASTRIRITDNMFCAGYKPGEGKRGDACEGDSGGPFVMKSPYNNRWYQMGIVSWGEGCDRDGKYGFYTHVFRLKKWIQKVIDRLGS
The depositor's hits bear a star. A selection: hits, their analogues and other compounds. The true share with any hit is near 1.5%. Unless noted, no stated cut-off is given here; in the data, active means inhibition above about 40%; inactive means the rest.

N/C(=N\OC(=O)Oc1ccccc1)c1ccc([N+](=O)[O-])cc1 was read as Rpn11 inh -8.7, TPT1 inh 0.8, HNF4A DNA FP -3.6 and CSN deneddyl inh 5.3.
Screening COC(=O)Cc1ccc(NC(=O)c2ccc(Br)o2)cc1 returned Rpn11 inh 3.6, TPT1 inh -1.5, HNF4A DNA FP 32.4 and CSN deneddyl inh -2.5.
`COc1ccc(C(=O)CSc2nnc(NC(=O)C3CC(=O)N(c4ccccc4)C3)s2)cc1` (centres undefined) gave Rpn11 inh 43.6*, TPT1 inh 4.4, HNF4A DNA FP 4.2, CSN deneddyl inh -3.0, Rpn11 inh conf 13.4, MMP-2 inh 2.5 and Thrombin FP -3.7.
For CC(C)(C)c1ccc(Oc2ccc(N)cn2)cc1 the results were Rpn11 inh 55.5*, TPT1 inh 5.0, HNF4A DNA FP 64.3*, CSN deneddyl inh -78.2, Rpn11 inh conf -10.9, MMP-2 inh -26.9 and Thrombin FP -20.5.
Screening Cc1ccc([C@@H]2CC(=O)[C@@H]3CN(S(=O)(=O)c4ccc(C)cc4)[C@H](c4ccccc4F)C[C@@H]3N2S(=O)(=O)c2ccc(C)cc2)cc1 returned Rpn11 inh 50.4*, HNF4A DNA FP 3.8, CSN deneddyl inh 2.8, Rpn11 inh conf 4.8, MMP-2 inh 7.7 and Thrombin FP -0.3.
Screening CS(=O)(=O)N(CC(=O)Nc1ccc2c(c1)OCCO2)c1ccc2c(c1)OCO2 returned Rpn11 inh 149.7*, TPT1 inh -1.6, HNF4A DNA FP -6.7, CSN deneddyl inh -0.1, Rpn11 inh conf -5.9, MMP-2 inh -24.9 and Thrombin FP -4.6.
For O=C(NC1CCCCC1)NC1CC2CCCC(C1)N2C1CCCC1 (centres undefined) the results were Rpn11 inh 72.6*, TPT1 inh -1.1, HNF4A DNA FP 0.3, CSN deneddyl inh -1.6, Rpn11 inh conf -3.3, MMP-2 inh -26.7 and Thrombin FP -8.5.
CCc1ccc2[nH]c(=O)c(C(c3nnnn3CC3CCCO3)N3CCN4CCCC4C3)cc2c1 (centres undefined) was read as Rpn11 inh 51.2*, TPT1 inh 10.1, HNF4A DNA FP 12.4, CSN deneddyl inh -0.1, Rpn11 inh conf 18.2, MMP-2 inh 10.9 and Thrombin FP 5.5.
`Clc1cccc2sc(N3CCCC3)nc12` gave Rpn11 inh -10.4, TPT1 inh -3.3, HNF4A DNA FP -1.3 and CSN deneddyl inh -0.4.
Screening CC(C)c1cccc(-c2ccc3c(c2)S(=O)(=O)c2cccc(C(=O)O)c2C3=O)c1 returned Rpn11 inh 3.1, HNF4A DNA FP -1.6 and CSN deneddyl inh 3.5.
Screening Cc1cc(-c2ccccc2)nc2oc(C(=O)NN)c(N)c12 returned Rpn11 inh 8.1, TPT1 inh 0.2, HNF4A DNA FP 4.5 and CSN deneddyl inh -6.6.
`CCc1ccccc1NC(=O)CN1C(=O)C2CCCN2c2ncc(Cl)cc21` (centres undefined) gave Rpn11 inh 40.8*, TPT1 inh 11.2, HNF4A DNA FP 15.7, CSN deneddyl inh 6.9, Rpn11 inh conf 8.7, MMP-2 inh -18.5 and Thrombin FP 4.8.
`COc1ccc(CCn2c(C)cc(C(=O)CN3C(=O)C(=O)N(Cc4ccco4)C3=O)c2C)cc1` gave Rpn11 inh -5.3, HNF4A DNA FP -1.1 and CSN deneddyl inh 0.7.
Cc1ccc2oc(=O)c3cc(C(=O)NCCCN4CCCCCC4)sc3c2c1 was read as Rpn11 inh 55.7*, TPT1 inh 2.3, HNF4A DNA FP 19.9, CSN deneddyl inh 13.9, Rpn11 inh conf 7.5, MMP-2 inh -3.9 and Thrombin FP -8.7.
Screening COc1ccc(CCn2c(O)cc3nn(-c4nc5ccccc5s4)c(=O)c-3c2C)cc1 returned Rpn11 inh 54.9*, TPT1 inh 23.5, HNF4A DNA FP -30.5, CSN deneddyl inh 61.8, Rpn11 inh conf 7.6, MMP-2 inh -5.6 and Thrombin FP 16.3.
Screening CCOc1ccc(C2=CSC3=NCCN23)cc1[N+](=O)[O-] returned Rpn11 inh 0.3, TPT1 inh -5.7, HNF4A DNA FP 1.1 and CSN deneddyl inh -2.3.
For O=C(Nc1ccc(Cl)cc1)/C(=C/c1cccc(O)c1)c1nc2ccccc2s1 the results were Rpn11 inh 46.0*, TPT1 inh 6.8, HNF4A DNA FP 11.3, CSN deneddyl inh -2.2, Rpn11 inh conf 16.8, MMP-2 inh -8.2 and Thrombin FP 9.2.
`N#Cc1c(-c2ccco2)cc(-c2cccnc2)nc1N` gave Rpn11 inh -35.0, TPT1 inh 2.5, HNF4A DNA FP -8.1 and CSN deneddyl inh 21.5.
COc1cc(Br)c(/C=C/c2ccc3cccc(O)c3n2)cc1OC was read as Rpn11 inh -3.0, TPT1 inh -2.8, HNF4A DNA FP -0.6 and CSN deneddyl inh 4.4.
`CC1(c2nnc(-c3ccccc3)o2)CC(c2ccccc2)=NO1` (centres undefined) gave Rpn11 inh 5.1, TPT1 inh 0.8, HNF4A DNA FP 3.5 and CSN deneddyl inh 0.4.
For O=C1/C(=C/c2ccc3c(c2)OCO3)Oc2cc(OCC(=O)N3CCC[C@H]3C(=O)O)ccc21 the results were Rpn11 inh 16.4, TPT1 inh 9.6, HNF4A DNA FP 0.8 and CSN deneddyl inh 5.0.
Screening CCOC(=O)c1csc(-c2csc(CCNC(=O)c3ccccc3)n2)n1 returned Rpn11 inh -5.1, HNF4A DNA FP -2.5 and CSN deneddyl inh -1.8.
Cc1ccnc(NC(=O)CCC(=O)N(CC(=O)NCCc2ccccc2)c2ccccc2F)c1 was read as Rpn11 inh 1.9, TPT1 inh -1.2, HNF4A DNA FP -1.9 and CSN deneddyl inh 4.8.
For CC(Sc1nnc(-c2ccc(OC(F)F)cc2)n1N)C(=O)NCC1CCCO1 (centres undefined) the results were Rpn11 inh 1.0, TPT1 inh -1.1, HNF4A DNA FP 3.5 and CSN deneddyl inh -2.8.
For COc1cc(/C=C/c2ccc3cccc(O)c3n2)c(Br)cc1O the results were Rpn11 inh 38.8*, TPT1 inh 19.6, HNF4A DNA FP 17.3, CSN deneddyl inh 12.9, Rpn11 inh conf 12.0, MMP-2 inh -21.4 and Thrombin FP 0.7.
`N#C/C(=C\c1ccc(OC(=O)c2ccc(Br)s2)cc1)c1nc2ccccc2[nH]1` gave Rpn11 inh 58.0*, TPT1 inh 2.5, HNF4A DNA FP -1.9, CSN deneddyl inh -0.5, Rpn11 inh conf -8.5, MMP-2 inh -12.8 and Thrombin FP -21.9.
`CC(C(=O)NCCN1C(=O)S/C(=C\c2cccnc2)C1=O)N1C(=O)c2ccccc2C1=O` (centres undefined) gave Rpn11 inh 2.3, TPT1 inh -1.2, HNF4A DNA FP 1.9 and CSN deneddyl inh -0.6.
